In brackets after ≈: the same amount, converted by molar mass. Square brackets hold non-standard residues; d marks the D form. Peptide text beside a SMILES is read from it. * marks the point of attachment. Orn = NCCC[C@H](N)C(=O)O; NHCH2CH2OH = OCCN*; For = O=C*
How the values were obtained:
[1] = tested on: Micrococcus luteus; assay: microbe, parasite or virus in culture; type: functional; conditions: DSM 1790
[2] = tested on: Micrococcus luteus; assay: Antibacterial activity against Micrococcus luteus DSM 1790 in presence of silver nitrate; type: functional
Outline: (§1)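 Two-dimensional (checkerboard) microdilution: AgNO3 or carbon-matrix-stabilized silver nanoparticles (mean diameter 25 nm) crossed with a membrane-active antimicrobial peptide, in salt-free Luria/Miller bouillon. Nanoparticles dissolved in 8 mM Tris/HCl pH 7.6 with 150 mM NaCl. MICs taken alone and in combination; FIC index = MIC(A with B)/MIC(A alone) + MIC(B with A)/MIC(B alone). <0.5 synergy, 0.5–2.0 additive, >2.0 antagonism.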

[3] = tested on: Enterobacter helveticus; assay: Antibacterial activity against Enterobacter helveticus DSM 18396 in presence of silver nitrate; type: functional, Franconibacter helveticus
Outline: as §1

[4] = tested on: Kocuria rhizophila; assay: microbe, parasite or virus in culture; type: functional; conditions: DSM 348
[5] = tested on: Proteus myxofaciens; assay: microbe, parasite or virus in culture; type: functional; conditions: DSM 4482
[6] = Toxicity in human erythrocytes assessed as hemolysis by serial dilution method
[7] = tested on: Bacillus subtilis; assay: Antibacterial activity against Bacillus subtilis DSM 347 in presence of silver nitrate; type: functional
Outline: as §1

[8] = tested on: Micrococcus luteus; assay: Antibacterial activity against Micrococcus luteus DSM 1790 in presence of silver nanoparticles; type: functional
Outline: as §1

[9] = tested on: Escherichia coli; assay: microbe, parasite or virus in culture; type: functional; conditions: DSM 498
[10] = tested on: Bacillus subtilis; assay: Antibacterial activity against Bacillus subtilis DSM 347 in presence of silver nanoparticles; type: functional
Outline: as §1

[11] = tested on: Pseudomonas fluorescens; assay: microbe, parasite or virus in culture; type: functional; conditions: DSM 50090
[12] = tested on: Escherichia coli; assay: Antibacterial activity against Escherichia coli DSM 498 in presence of silver nanoparticles; type: functional
Outline: as §1

[13] = tested on: Enterobacter helveticus; assay: Antibacterial activity against Enterobacter helveticus DSM 18396 in presence of silver nanoparticles; type: functional, Franconibacter helveticus
Outline: as §1

[14] = tested on: Enterobacter helveticus; assay: microbe, parasite or virus in culture; type: functional; conditions: Franconibacter helveticus, DSM 18396
[15] = tested on: Acinetobacter calcoaceticus; assay: microbe, parasite or virus in culture; type: functional; conditions: DSM 586
[16] = tested on: Acinetobacter calcoaceticus; assay: Antibacterial activity against Acinetobacter calcoaceticus DSM 586 in presence of silver nitrate; type: functional
Outline: as §1

[17] = tested on: Bacillus subtilis; assay: microbe, parasite or virus in culture; type: functional; conditions: DSM 347
[18] = tested on: Kocuria rhizophila; assay: Antibacterial activity against Kocuria rhizophila DSM 348 in presence of silver nanoparticles; type: functional
Outline: as §1

[19] = tested on: Aeromonas bestiarum; assay: microbe, parasite or virus in culture; type: functional; conditions: DSM 13956
[20] = tested on: Escherichia coli; assay: Antibacterial activity against Escherichia coli DSM 498 in presence of silver nitrate; type: functional
Outline: as §1

[21] = tested on: Kocuria rhizophila; assay: Antibacterial activity against Kocuria rhizophila DSM 348 in presence of silver nitrate; type: functional
Outline: as §1

[22] = tested on: Pseudomonas fluorescens; assay: Antibacterial activity against Pseudomonas fluorescens DSM 50090 in presence of silver nitrate; type: functional
Outline: as §1

[23] = tested on: Pseudomonas fluorescens; assay: Antibacterial activity against Pseudomonas fluorescens DSM 50090 in presence of silver nanoparticles; type: functional
Outline: as §1

[24] = tested on: Proteus myxofaciens; conditions: DSM 4482
[25] = tested on: Aeromonas bestiarum; assay: Antibacterial activity against Aeromonas bestiarum DSM 13956 in presence of silver nitrate; type: functional
Outline: as §1

[26] = tested on: Proteus myxofaciens; assay: Antibacterial activity against Proteus myxofaciens DSM 4482 in presence of silver nitrate; type: functional
Outline: as §1

[27] = tested on: Micrococcus luteus; conditions: DSM 1790
[28] = tested on: Aeromonas bestiarum; conditions: DSM 13956
[29] = tested on: Pseudomonas fluorescens; conditions: DSM 50090
[30] = tested on: Aeromonas bestiarum; assay: Antibacterial activity against Aeromonas bestiarum DSM 13956 in presence of silver nanoparticles; type: functional
Outline: as §1

[31] = tested on: Enterobacter helveticus; conditions: Franconibacter helveticus; DSM 18396
[32] = tested on: Proteus myxofaciens; assay: Antibacterial activity against Proteus myxofaciens DSM 4482 in presence of silver nanoparticles; type: functional
Outline: as §1

[33] = tested on: Bacillus subtilis; conditions: DSM 347
[34] = tested on: Kocuria rhizophila; conditions: DSM 348
[35] = tested on: Acinetobacter calcoaceticus; conditions: DSM 586
[36] = tested on: Escherichia coli; conditions: DSM 498

Compound	MIC [1] [µg/mL]	MIC [4] [µg/mL]	MIC [5] [µg/mL]	MIC [9] [µg/mL]	MIC [11] [µg/mL]	MIC [14] [µg/mL]	MIC [15] [µg/mL]	MIC [17] [µg/mL]	MIC [19] [µg/mL]	fractional inhibitory concentration index (FICI) [2]	fractional inhibitory concentration index (FICI) [3]	HC50 ([6]; human erythrocytes) [µg/mL]	fractional inhibitory concentration index (FICI) [7]	fractional inhibitory concentration index (FICI) [8]	fractional inhibitory concentration index (FICI) [10]	fractional inhibitory concentration index (FICI) [12]	fractional inhibitory concentration index (FICI) [16]	fractional inhibitory concentration index (FICI) [18]	fractional inhibitory concentration index (FICI) [20]	fractional inhibitory concentration index (FICI) [21]	also measured
H-GIGKFLHSAKKFGKAFVGEIMNS-OH [MAGAININ 2]	16	16	> 256	16	> 256	8	16	16	> 256	1.02	0.71	202	0.69	1.04	0.67	0.86	0.79	0.96	1	0.67	fractional inhibitory concentration index (FICI) [13]: 0.59
POLYMYXIN B [listing 1 of 2 here]																					HC50 ([6]; erythrocyte): 210.7 µg/mL
POLYMYXIN B [listing 2 of 2 here]										0.58			0.59	0.96	0.96	0.38	0.83	0.61	0.38	0.83	MIC [24]: 16 µg/mL; fractional inhibitory concentration index (FICI) [22]: 0.56; fractional inhibitory concentration index (FICI) [25]: 0.5; fractional inhibitory concentration index (FICI) [26]: 0.23; fractional inhibitory concentration index (FICI) ([3]; Franconibacter helveticus): 0.29; MIC [27]: 4 µg/mL; MIC [28]: 16 µg/mL; MIC [29]: 128 µg/mL; fractional inhibitory concentration index (FICI) [30]: 0.39; fractional inhibitory concentration index (FICI) ([13]; Franconibacter helveticus): 0.38; MIC [31]: 1 µg/mL; fractional inhibitory concentration index (FICI) [32]: 0.23; MIC [33]: 8 µg/mL; fractional inhibitory concentration index (FICI) [23]: 0.27; MIC [34]: 16 µg/mL; MIC [35]: 1 µg/mL; MIC [36]: 1 µg/mL
CC(C)C[C@@H]1NC(=O)[C@H](CCCN)NC(=O)[C@H](C(C)C)NC(=O)[C@@H]2CCCN2C(=O)[C@@H](Cc2ccccc2)NC(=O)[C@H](CC(C)C)NC(=O)[C@H](CCCN)NC(=O)[C@H](C(C)C)NC(=O)[C@@H]2CCCN2C(=O)[C@@H](Cc2ccccc2)NC1=O [GRAMICIDIN S] (cyclo(L[dF]PV[Orn]L[dF]PV[Orn]))	2 (≈ 1.75 µM)	4 (≈ 3.5 µM)	16 (≈ 14 µM)	8 (≈ 7.01 µM)	16 (≈ 14 µM)	4 (≈ 3.5 µM)	16 (≈ 14 µM)	2 (≈ 1.75 µM)	32 (≈ 28 µM)	0.92	0.32	10.1	0.73	1.25	0.77	0.56	0.77	0.83	0.83	0.92	fractional inhibitory concentration index (FICI) [22]: 0.67; fractional inhibitory concentration index (FICI) [25]: 0.53; fractional inhibitory concentration index (FICI) [26]: 0.63; fractional inhibitory concentration index (FICI) [30]: 0.63; fractional inhibitory concentration index (FICI) [13]: 0.44; fractional inhibitory concentration index (FICI) [32]: 0.38; fractional inhibitory concentration index (FICI) [23]: 0.48

Now from value to compound, other results behind:

MIC [1] [µg/mL]	MIC [4] [µg/mL]	MIC [5] [µg/mL]	MIC [9] [µg/mL]	MIC [11] [µg/mL]	MIC [14] [µg/mL]	MIC [15] [µg/mL]	MIC [17] [µg/mL]	MIC [19] [µg/mL]	Compound	fractional inhibitory concentration index (FICI) [2]	fractional inhibitory concentration index (FICI) [3]	HC50 ([6]; human erythrocytes) [µg/mL]	fractional inhibitory concentration index (FICI) [7]	fractional inhibitory concentration index (FICI) [8]	fractional inhibitory concentration index (FICI) [10]	fractional inhibitory concentration index (FICI) [12]	fractional inhibitory concentration index (FICI) [16]	fractional inhibitory concentration index (FICI) [18]	fractional inhibitory concentration index (FICI) [20]	fractional inhibitory concentration index (FICI) [21]	also measured
4	8	> 256	8	> 256	8	8	8	> 256	H-GMASKAGAIAGKIAKVALKAL-NH2	0.71	0.71	165	0.92	1	0.71	1	1.08	1.01	0.67	1.08	fractional inhibitory concentration index (FICI) [13]: 0.57
8 (≈ 4.07 µM)	8 (≈ 4.07 µM)	256 (≈ 130 µM)	256 (≈ 130 µM)	128 (≈ 65.2 µM)	256 (≈ 130 µM)	256 (≈ 130 µM)	8 (≈ 4.07 µM)	256 (≈ 130 µM)	CC(=O)NC(C)(C)C(=O)N1CCC[C@H]1C(=O)NC(C)(C)C(=O)N[C@@H](C)C(=O)NC(C)(C)C(=O)N[C@@H](C)C(=O)N[C@@H](CCC(N)=O)C(=O)NC(C)(C)C(=O)N[C@H](C(=O)NC(C)(C)C(=O)NCC(=O)N[C@@H](CC(C)C)C(=O)NC(C)(C)C(=O)N1CCC[C@H]1C(=O)N[C@H](C(=O)NC(C)(C)C(=O)NC(C)(C)C(=O)N[C@@H](CCC(=O)O)C(=O)N[C@@H](CCC(N)=O)C(=O)N[C@H](CO)Cc1ccccc1)C(C)C)C(C)C [ALAMETHICIN]			17.9	1		0.88	0.5		1	0.5	1	fractional inhibitory concentration index (FICI) [22]: 1; fractional inhibitory concentration index (FICI) [23]: 1
1 (≈ 0.531 µM)	1 (≈ 0.531 µM)	> 128	> 128	> 128	> 128	> 128	1 (≈ 0.531 µM)	> 128	CC(C)C[C@@H](NC(=O)[C@H](C)NC(=O)CNC(=O)[C@@H](NC=O)C(C)C)C(=O)N[C@@H](C)C(=O)N[C@@H](C(=O)N[C@H](C(=O)N[C@@H](C(=O)N[C@@H](Cc1c[nH]c2ccccc12)C(=O)N[C@H](CC(C)C)C(=O)N[C@@H](Cc1c[nH]c2ccccc12)C(=O)N[C@H](CC(C)C)C(=O)N[C@@H](Cc1c[nH]c2ccccc12)C(=O)N[C@H](CC(C)C)C(=O)N[C@@H](Cc1c[nH]c2ccccc12)C(=O)NCCO)C(C)C)C(C)C)C(C)C [GRAMICIDIN A] (For-VGA[dL]A[dV]V[dV]W[dL]W[dL]W[dL]W-NHCH2CH2OH)	0.88		2.3	0.42	1.04	0.94			1.04		0.79	

— ChEMBL document CHEMBL1649572, “Synergistic interaction between silver nanoparticles and membrane-permeabilizing antimicrobial peptides” (Antimicrob Agents Chemother, 2009)
